Data: ChEMBL document CHEMBL2321837, “Discovery of novel inhibitors targeting the Mycobacterium tuberculosis O-acetylserine sulfhydrylase (CysK1) using virtual high-throughput screening” (Bioorg Med Chem Lett, 2013)
In brackets after ≈: the same amount, converted by molar mass.

Legend:
[1] = Cytotoxicity against HEK293T cells assessed as growth inhibition at 25 uM by MTT assay relative to control; assay type: cell-based, HEK-293T; details: human, read-out: GI
[2] = Cytotoxicity against HEK293T cells assessed as growth inhibition at 50 uM by MTT assay relative to control; assay type: cell-based, HEK-293T; details: human, read-out: GI
[3] = tested on: Mycobacterium tuberculosis; experiment: Antimycobacterial activity against Mycobacterium tuberculosis H37Rv ATCC 27294 assessed as growth inhibition by NCCLS agar dilution method; assay type: functional
Outline: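 M. tuberculosis H37Rv (ATCC27294) agar dilution, compounds 50 to 0.78 µg/mL in duplicates. MIC taken as lowest concentration completely inhibiting growth; isoniazid and ethambutol as reference compounds.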

[4] = target: O-acetylserine sulfhydrylase (Mycobacterium tuberculosis) (UniProt P9WP55); experiment: Inhibition of Mycobacterium tuberculosis CysK1 using O-acetyl-L-serine as substrate assessed as L-cycteine formation at 100 uM after 5 mins by spectrophotometric analysis relative to control
Outline: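 Single-point screen of compounds at 100 µM. Assay mix (MOPS pH 7.0, O-acetyl-L-serine, CysK1) was preincubated 5 min at room temperature, then started with 1 mM sodium sulphide for 20 min. It was stopped with trichloroacetic acid (final 16.6%), then acid-ninhydrin reagent was added and heated at 96 °C for 10 min. After 1:1 ethanol dilution, OD was read at 560 nm; triplicates. Controls were DFSI tetrapeptide (100 µM, 100% inhibition) and no inhibitor (0%).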

[5] = target: T1, O-acetylserine sulfhydrylase (Mycobacterium tuberculosis, UniProt P9WP55); experiment: Inhibition of Mycobacterium tuberculosis CysK1 using O-acetyl-L-serine as substrate assessed as L-cycteine formation after 5 mins by spectrophotometric analysis
Outline: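 Dose–response: serial 1:3 dilutions prepared in 50% DMSO (final DMSO 5%). Final mix was 100 mM MOPS pH 7.0, 2 mM O-acetyl-L-serine, […] CysK1, preincubated 5 min at room temperature. The reaction was started with sodium sulphide (final 1 mM). Aliquots taken at time intervals were assayed for L-cysteine by acid-ninhydrin. Specific activity vs concentration was fitted to a sigmoid for IC50.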

[6] = target: T1, O-acetylserine sulfhydrylase; experiment: Competitive inhibition of Mycobacterium tuberculosis CysK1
Outline: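 Purified CysK1 preincubated 5 min at room temperature with 1:3 serial compound dilutions in 100 mM MOPS pH 7.0 and 2 mM O-acetyl-L-serine, 5% DMSO final. Reaction started with sodium sulphide (1 mM final); aliquots were taken at time intervals. L-cysteine was measured by acid-ninhydrin (96 °C, 10 min) at 560 nm. IC50 came from sigmoid fits of specific activity.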

Structure (SMILES) | inhibition at 25 µM [1] [%] | inhibition at 50 µM [2] [%] | MIC [3] [µM] | inhibition [4] [%] | IC50 [5] [µM] | Ki [6] [µM]
O=C1N=C2C(C(=O)N=C3SC([N+](=O)[O-])=CN32)C(c2ccccc2O)N1 (stereo not drawn) | 0 | 0 | 69.6 (≈ 25 µg/mL) | 107 | – | –
O=C1N=C2C(C(=O)N=C3SC([N+](=O)[O-])=CN32)C(c2ccc(F)cc2)N1 (stereo not drawn) | 5.4 | 10.7 | 17.3 (≈ 6.25 µg/mL) | 100 | – | –
O=C1N=C2C(C(=O)N=C3SC([N+](=O)[O-])=CN32)C(c2ccccc2C(F)(F)F)N1 (stereo not drawn) | 5.7 | 13.1 | 7.6 (≈ 3.13 µg/mL) | 13.8 | 17.7 | –
CN(C)c1ccc(C2NC(=S)N=C3C2C(=O)N=C2SC([N+](=O)[O-])=CN23)cc1 (stereo not drawn) | 8 | 26.8 | 15.5 (≈ 6.24 µg/mL) | 100 | – | –
O=C1N=C2SC([N+](=O)[O-])=CN2C2=NC(=S)NC(c3cccc(Br)c3)C12 (stereo not drawn) | 6 | 13.5 | 7.1 (≈ 3.11 µg/mL) | 39.9 | – | –
COc1ccc(C2NC(=S)N=C3C2C(=O)N=C2SC([N+](=O)[O-])=CN23)cc1 (stereo not drawn) | 0.2 | 14.6 | 32.1 (≈ 12.5 µg/mL) | 9.1 | 22.7 | –
O=C1N=C2SC([N+](=O)[O-])=CN2C2=NC(=S)NC(c3c(Cl)cccc3Cl)C12 (stereo not drawn) | 21.3 | 30.7 | 58.4 (≈ 25 µg/mL) | 113 | – | –
O=C1N=C2C(C(=O)N=C3SC([N+](=O)[O-])=CN32)C(c2ccccc2)N1 (stereo not drawn) | 1.6 | 3.8 | > 146 | 84.1 | – | –
O=C1N=C2C(C(=O)N=C3SC([N+](=O)[O-])=CN32)C(c2ccc([N+](=O)[O-])cc2)N1 (stereo not drawn) | 2.6 | 9.4 | 129 (≈ 50 µg/mL) | 54.7 | – | –
CC[C@H](C)[C@H](NC(=O)[C@H](CO)NC(=O)[C@H](Cc1ccccc1)NC(=O)[C@@H](N)CC(=O)O)C(=O)O | – | – | – | – | 7.4 | 5
Cc1ccccc1C1NC(=O)N=C2C1C(=O)N=C1SC([N+](=O)[O-])=CN12 (stereo not drawn) | 6 | 20.4 | 70 (≈ 25 µg/mL) | 103 | – | –
O=C1N=C2SC([N+](=O)[O-])=CN2C2=NC(=S)NC(c3ccc(F)cc3)C12 (stereo not drawn) | 30.6 | 43.4 | 16.6 (≈ 6.26 µg/mL) | 60 | – | –
O=C1N=C2SC([N+](=O)[O-])=CN2C2=NC(=S)NC(c3ccccc3)C12 (stereo not drawn) | 0 | 25.3 | 69.6 (≈ 25 µg/mL) | 90.4 | – | –
O=C1N=C2C(C(=O)N=C3SC([N+](=O)[O-])=CN32)C(c2c(Cl)cccc2Cl)N1 (stereo not drawn) | 0 | 0 | 121 (≈ 50 µg/mL) | 57.8 | – | –
Cc1ccc(C2NC(=S)N=C3C2C(=O)N=C2SC([N+](=O)[O-])=CN23)cc1 (stereo not drawn) | 0 | 14.7 | 67 (≈ 25 µg/mL) | 106 | – | –
COc1cc(C2NC(=O)N=C3C2C(=O)N=C2SC([N+](=O)[O-])=CN23)ccc1O (stereo not drawn) | 0 | 0 | 128 (≈ 50 µg/mL) | 90.5 | – | –
O=C1N=C2SC([N+](=O)[O-])=CN2C2=NC(=S)NC(c3ccccc3O)C12 (stereo not drawn) | 0.1 | 12 | 33.3 (≈ 12.5 µg/mL) | 68.8 | – | –

Structure (SMILES) | inhibition at 25 µM [1] [%] | inhibition at 50 µM [2] [%] | MIC [3] [µM] | inhibition [4] [%] | IC50 [5] [µM] | Ki [6] [µM]
Cc1ccccc1C1NC(=S)N=C2C1C(=O)N=C1SC([N+](=O)[O-])=CN12 (stereo not drawn) | 3.6 | 18.8 | 33.5 (≈ 12.5 µg/mL) | 15.9 | 17.7 | –
O=C1N=C2SC([N+](=O)[O-])=CN2C2=NC(=S)NC(c3ccccc3[N+](=O)[O-])C12 (stereo not drawn) | 1 | 8.7 | 30.9 (≈ 12.5 µg/mL) | 11.3 | 30.3 | –
O=C1N=C2SC([N+](=O)[O-])=CN2C2=NC(=S)NC(c3ccc(Cl)cc3)C12 (stereo not drawn) | 7.4 | 14.6 | 15.9 (≈ 6.26 µg/mL) | 102 | – | –
O=C1N=C2SC([N+](=O)[O-])=CN2C2=NC(=S)NC(c3ccc([N+](=O)[O-])cc3)C12 (stereo not drawn) | 1.64 | 6.6 | 61.8 (≈ 25 µg/mL) | 70.6 | – | –
CN(C)c1ccc(C2NC(=O)N=C3C2C(=O)N=C2SC([N+](=O)[O-])=CN23)cc1 (stereo not drawn) | 0 | 4.9 | 32.4 (≈ 12.5 µg/mL) | 92.7 | – | –
O=C1N=C2C(C(=O)N=C3SC([N+](=O)[O-])=CN32)C(c2ccccc2[N+](=O)[O-])N1 (stereo not drawn) | 0 | 0 | 129 (≈ 50 µg/mL) | 93 | – | –
NNC(=O)c1ccncc1 [ISONIAZID] | – | – | 0.72 (≈ 0.0987 µg/mL) | – | – | –
COc1ccc(C2NC(=O)N=C3C2C(=O)N=C2SC([N+](=O)[O-])=CN23)cc1 (stereo not drawn) | 0 | 7.3 | 134 (≈ 50 µg/mL) | 93.9 | – | –
COc1cc(C2NC(=S)N=C3C2C(=O)N=C2SC([N+](=O)[O-])=CN23)ccc1O (stereo not drawn) | 0 | 1.35 | 123 (≈ 50 µg/mL) | 89.2 | – | –
Cc1ccc(C2NC(=O)N=C3C2C(=O)N=C2SC([N+](=O)[O-])=CN23)cc1 (stereo not drawn) | 0 | 0 | 70 (≈ 25 µg/mL) | 57.7 | – | –
O=C1N=C2C(C(=O)N=C3SC([N+](=O)[O-])=CN32)C(c2ccc(Br)cc2)N1 (stereo not drawn) | 6.1 | 11.2 | 29.6 (≈ 12.5 µg/mL) | 89.1 | – | –
O=C1N=C2C(C(=O)N=C3SC([N+](=O)[O-])=CN32)C(c2cccc(Br)c2)N1 (stereo not drawn) | 0 | 2.8 | 14.8 (≈ 6.25 µg/mL) | 60.1 | – | –
O=C1N=C2SC([N+](=O)[O-])=CN2C2=NC(=S)NC(c3ccccc3C(F)(F)F)C12 (stereo not drawn) | 27.7 | 52.2 | 7.3 (≈ 3.12 µg/mL) | 89.4 | – | –
O=C1N=C2C(C(=O)N=C3SC([N+](=O)[O-])=CN32)C(c2ccc(Cl)cc2)N1 (stereo not drawn) | 0 | 0 | 66.2 (≈ 25 µg/mL) | 80 | – | –
O=C1N=C2SC([N+](=O)[O-])=CN2C2=NC(=S)NC(c3ccc(Br)cc3)C12 (stereo not drawn) | 2.5 | 6.5 | 28.5 (≈ 12.5 µg/mL) | 65.6 | – | –
CC[C@@H](CO)NCCN[C@@H](CC)CO [ETHAMBUTOL] | – | – | 4.71 (≈ 0.962 µg/mL) | – | – | –
